Experimental data from ChEMBL document CHEMBL2146366, “Discovery of microsomal triglyceride transfer protein (MTP) inhibitors with potential for decreased active metabolite load compared to dirlotapide” (Bioorg Med Chem Lett, 2011).
Calls of active or inactive are those of the source. No cut-off for these calls is given here.

Key:
Rattus norvegicus [1] = assay: Antiobesity activity in high fat diet-induced obese Sprague-Dawley rat assessed as triglyceride accumulation in liver at 3 mg/kg, po administered daily for 3 days relative to control; assay type: functional, organism-based; parameters: dose 3 mg/kg
Summary of the method: (§1)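 Male Sprague–Dawley rats (~300 g, n = 5 per group) were acclimatized for seven days to a high-fat diet (45% kcal from fat). They received three consecutive daily oral gavage doses 1.5 h before the dark cycle. Vehicle was SEDDS:H2O 10:90, with SEDDS made of Miglyol 812 10%, triacetin 30%, polysorbate 80 20% and Capmul MCM 30%. Food intake was recorded during dosing, and liver TG was measured afterwards, both against vehicle.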

[2] = Oral bioavailability in beagle dog at 2.5 mg/kg; assay type: ADME, organism-based, Canis lupus familiaris; conditions: in vivo
Rattus norvegicus [3] = assay: Antiobesity activity in high fat diet-induced obese Sprague-Dawley rat assessed as reduction of food intake at 10 mg/kg, po qd for 7 days relative to control; assay type: functional; parameters: scale not given: the % may be the effect or the level left
Summary of the method: (§2)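 Seven-day rat study: once-daily oral dosing at 3, 10 or 30 mg/kg, with 1, 3 and 100 mg/kg also used for one series. Compounds were given as spray-dried dispersions in hydroxypropylmethylcellulose acetate succinate. Food intake, body weight, liver TG and serum ALT were measured against vehicle. Systemic exposure was reported as AUC (ng h/mL). Significance versus vehicle was set at P ≤ 0.05.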

Rattus norvegicus [4] = assay: Antiobesity activity in high fat diet-induced obese Sprague-Dawley rat assessed as reduction in body weight at 3 mg/kg, po administered daily for 3 days relative to control; assay type: functional; parameters: scale not given: the % may be the effect or the level left
Rattus norvegicus [5] = assay: Antiobesity activity in high fat diet-induced obese Sprague-Dawley rat assessed as reduction in body weight at 30 mg/kg, po administered daily for 3 days relative to control; assay type: functional; parameters: scale not given: the % may be the effect or the level left
Rattus norvegicus [6] = assay: Antiobesity activity in high fat diet-induced obese Sprague-Dawley rat assessed as reduction of food intake at 30 mg/kg, po administered daily for 3 days relative to control; assay type: functional; parameters: scale not given: the % may be the effect or the level left; summary of the method: as §1
Rattus norvegicus [7] = assay: Drug metabolism in rat assessed as formation of 2-(2'-(6-(2-((4-fluorobenzyl)(methyl)amino)-2-oxo-1-phenylethylcarbamoyl)quinolin-2-ylcarbamoyl)biphenyl-4-yl)-2-methylpropanoic acid at 30 mg/kg, po administered as single dose; assay type: ADME, organism-based; parameters: dose 30 mg/kg, route oral; conditions: in vivo
Rattus norvegicus [8] = assay: Antiobesity activity in po dosed high fat diet-induced obese Sprague-Dawley rat assessed as reduction of food intake administered daily for 3 days; assay type: functional; conditions: 72 h, read-out: MED; summary of the method: as §1
Rattus norvegicus [9] = assay: Antiobesity activity in high fat diet-induced obese Sprague-Dawley rat assessed as reduction of body weight at 3 mg/kg, po qd for 7 days relative to control; assay type: functional; parameters: scale not given: the % may be the effect or the level left; summary of the method: as §2
Rattus norvegicus [10] = assay: Antiobesity activity in high fat diet-induced obese Sprague-Dawley rat assessed as reduction of food intake at 10 mg/kg, po administered with 25% SDD formulation daily for 3 days relative to dirlotapide; assay type: functional; parameters: scale not given: the % may be the effect or the level left
Summary of the method: (§3)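 Three-day oral dosing study in male Sprague–Dawley rats (~300 g, n = 5 per group) fed a high-fat diet (45% kcal from fat). Animals received daily gavage doses 1.5 h before the dark cycle. Compound was given as a spray-dried dispersion made by spray drying compound with hydroxypropylmethylcellulose acetate succinate. Food intake was recorded during dosing and liver TG measured afterwards, both against vehicle.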

Rattus norvegicus [11] = assay: Toxicity in high fat diet-induced obese Sprague-Dawley rat assessed as change in serum ALT level at 3 mg/kg, po qd for 7 days relative to control; assay type: organism-based; parameters: dose 3 mg/kg, route oral; conditions: in vivo, 168 h
Summary of the method: (§4)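 Seven-day study in high-fat-diet rats. Compound was given once daily by mouth as a spray-dried dispersion, with vehicle controls. Serum ALT was measured alongside food intake, body weight, liver TG and systemic exposure (AUC). ALT is expressed as % change versus vehicle, with significance set at P ≤ 0.05.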

Rattus norvegicus [12] = assay: Antiobesity activity in high fat diet-induced obese Sprague-Dawley rat assessed as reduction in body weight at 100 mg/kg, po administered daily for 3 days relative to dirlotapide; assay type: functional; parameters: scale not given: the % may be the effect or the level left
Rattus norvegicus [13] = assay: Antiobesity activity in high fat diet-induced obese Sprague-Dawley rat assessed as reduction of food intake at 30 mg/kg, po administered daily for 3 days relative to dirlotapide; assay type: functional; parameters: scale not given: the % may be the effect or the level left; summary of the method: as §1
Rattus norvegicus [14] = assay: Antiobesity activity in high fat diet-induced obese Sprague-Dawley rat assessed as reduction of triglyceride accumulation in liver at 30 mg/kg, po qd for 7 days relative to control; assay type: functional; parameters: scale not given: the % may be the effect or the level left; summary of the method: as §2
Rattus norvegicus [15] = assay: Antiobesity activity in high fat diet-induced obese Sprague-Dawley rat assessed as reduction in body weight at 1 mg/kg, po administered daily for 3 days relative to control; assay type: functional; parameters: scale not given: the % may be the effect or the level left
Rattus norvegicus [16] = assay: Antiobesity activity in high fat diet-induced obese Sprague-Dawley rat assessed as reduction of food intake at 1 mg/kg, po administered daily for 3 days relative to dirlotapide; assay type: functional; parameters: scale not given: the % may be the effect or the level left; summary of the method: as §1
Rattus norvegicus [17] = assay: Toxicity in high fat diet-induced obese Sprague-Dawley rat assessed as change in serum ALT level at 10 mg/kg, po qd for 7 days relative to control; assay type: organism-based; parameters: dose 10 mg/kg, route oral; conditions: in vivo, 168 h; summary of the method: as §4
Rattus norvegicus [18] = assay: Antiobesity activity in high fat diet-induced obese Sprague-Dawley rat assessed as reduction of triglyceride accumulation in liver at 3 mg/kg, po qd for 7 days relative to control; assay type: functional; parameters: scale not given: the % may be the effect or the level left; summary of the method: as §2
Rattus norvegicus [19] = assay: Antiobesity activity in high fat diet-induced obese Sprague-Dawley rat assessed as reduction of triglyceride accumulation in liver at 10 mg/kg, po qd for 7 days relative to control; assay type: functional; parameters: scale not given: the % may be the effect or the level left; summary of the method: as §2
Rattus norvegicus [20] = assay: Antiobesity activity in high fat diet-induced obese Sprague-Dawley rat assessed as reduction of food intake at 1 mg/kg, po administered daily for 3 days relative to control; assay type: functional; parameters: scale not given: the % may be the effect or the level left; summary of the method: as §1
Rattus norvegicus [21] = assay: Antiobesity activity in high fat diet-induced obese Sprague-Dawley rat assessed as triglyceride accumulation in liver at 30 mg/kg, po administered daily for 3 days relative to control; assay type: functional; summary of the method: as §1
Rattus norvegicus [22] = assay: Antiobesity activity in high fat diet-induced obese Sprague-Dawley rat assessed as reduction in body weight at 3 mg/kg, po administered daily for 3 days relative to dirlotapide; assay type: functional; parameters: scale not given: the % may be the effect or the level left
Rattus norvegicus [23] = assay: Antiobesity activity in high fat diet-induced obese Sprague-Dawley rat assessed as reduction in body weight at 10 mg/kg, po administered with 25% SDD formulation daily for 3 days relative to dirlotapide; assay type: functional; parameters: scale not given: the % may be the effect or the level left
Rattus norvegicus [24] = assay: Antiobesity activity in high fat diet-induced obese Sprague-Dawley rat assessed as reduction of body weight at 30 mg/kg, po qd for 7 days; assay type: functional; parameters: scale not given: the % may be the effect or the level left; summary of the method: as §2
Rattus norvegicus [25] = assay: Antiobesity activity in high fat diet-induced obese Sprague-Dawley rat assessed as reduction in body weight at 10 mg/kg, po administered daily for 3 days relative to dirlotapide; assay type: functional; parameters: scale not given: the % may be the effect or the level left
[26] = Oral bioavailability in rat at 30 mg/kg; assay type: ADME, organism-based; conditions: in vivo
Rattus norvegicus [27] = assay: Antiobesity activity in high fat diet-induced obese Sprague-Dawley rat assessed as reduction of triglyceride accumulation in liver at 10 mg/kg, po administered daily for 3 days relative to dirlotapide; assay type: functional; parameters: scale not given: the % may be the effect or the level left; summary of the method: as §1
Rattus norvegicus [28] = assay: Antiobesity activity in high fat diet-induced obese Sprague-Dawley rat assessed as reduction of food intake at 10 mg/kg, po administered with 25% SDD formulation daily for 3 days relative to control; assay type: functional; parameters: scale not given: the % may be the effect or the level left; summary of the method: as §3
Canis familiaris = assay: Drug metabolism in beagle dog assessed as formation of 2-(2'-(6-(2-((4-fluorobenzyl)(methyl)amino)-2-oxo-1-phenylethylcarbamoyl)quinolin-2-ylcarbamoyl)biphenyl-4-yl)-2-methylpropanoic acid at 2.5 mg/kg, po administered as single dose; assay type: ADME, organism-based, Canis lupus familiaris; parameters: dose 2.5 mg/kg, route oral; conditions: in vivo
Rattus norvegicus [29] = assay: Antiobesity activity in po dosed high fat diet-induced obese Sprague-Dawley rat assessed as reduction of reduction of triglyceride accumulation in liver administered daily for 3 days; assay type: functional; conditions: 72 h, read-out: MED
Summary of the method: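 Male Sprague–Dawley rats (about 300 g; n = 5 per group) were acclimatized for seven days to a high-fat diet (45% kcal from fat). They received three consecutive daily oral gavage doses in SEDDS:H₂O 10:90 vehicle 1.5 h before the dark cycle. Food intake was recorded, and liver TG was then measured against the vehicle group.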

With `CN(Cc1ccc(F)cc1)C(=O)[C@@H](NC(=O)c1ccc2nc(NC(=O)c3ccccc3-c3ccc(C(C)(C)C)cc3)ccc2c1)c1ccccc1` the Activity (Rattus norvegicus [1]) was “inactive”, the bioavailability [2] was less than 3% and the Activity (Rattus norvegicus [3]) was 51%. It also gave an Activity (Rattus norvegicus [4]) of 67%, an Activity (Rattus norvegicus [5]) of 89% and an Activity (Rattus norvegicus [6]) of 41%. The Drug metabolism (Rattus norvegicus [7]) was “Active”, the minimal effective dose (Rattus norvegicus [8]) was 3 mg/kg and the Activity (Rattus norvegicus [9]) was 85%. The Activity (Rattus norvegicus [10]) was 8%, the Activity (Rattus norvegicus [11]) was 168% and the Activity (Rattus norvegicus [12]) was 75%. For the same molecule, the Activity (Rattus norvegicus [13]) was 37%, the Activity (Rattus norvegicus [14]) was 212% and the Activity (Rattus norvegicus [15]) was 32%. The Activity (Rattus norvegicus [16]) was 5%, the Activity (Rattus norvegicus [17]) was 143% and the Activity (Rattus norvegicus [18]) was 43%. It also gave an Activity (Rattus norvegicus [19]) of 219%, an Activity (Rattus norvegicus [20]) of 12% and an Activity (Rattus norvegicus [21]) of 102%. It also gave an Activity (Rattus norvegicus [22]) of 10%, an Activity (Rattus norvegicus [23]) of 32% and an Activity (Rattus norvegicus [24]) of 220%. The Activity (Rattus norvegicus [25]) was 97%, the bioavailability [26] was less than 3% and the Activity (Rattus norvegicus [27]) was 120%. The Activity (Rattus norvegicus [28]) was 33%, the Drug metabolism (Canis familiaris) was “Active” and the minimal effective dose (Rattus norvegicus [29]) was 3 mg/kg.
